Here are results for 18 molecules from ChEMBL document CHEMBL4311980, “Discovery of 2-isoxazol-3-yl-acetamide analogues as heat shock protein 90 (HSP90) inhibitors with significant anti-HIV activity” (Eur J Med Chem, 2019).

The subject of data set [1] is Human immunodeficiency virus 1. The experiment in a line: Antiviral activity against HIV-1 NL4-3 infected in human CEM-GFP cells assessed as suppression of viral replication by measuring reduction in p24 level measured at 72 hrs post-infection by ELISA. Type of data set: functional, organism-based. The note with it: Human immunodeficiency virus 1, NL4-3, CEM-GFP. The method, boiled down: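 Cells were incubated with 0.5 MOI virus in the presence of polybrene at 37 °C for 4 h with intermittent mixing, then washed and plated in complete RPMI-1640. Compound added at different concentrations, with untreated and DMSO controls. PBMC were PHA-activated. Supernatant p24 measured by capture ELISA (A450) at 72 h. % inhibition calculated relative to untreated cells.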

Data set [2] can be described thus: Cytotoxicity against human CEM-GFP cells assessed as reduction in cell viability after 48 hrs by MTT assay. Type of data set: cell-based. The method, boiled down:
(§1)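 Cells were seeded at 25,000/well in complete medium with compound at different concentrations, with untreated and DMSO controls, and incubated 48 h. MTT (5 mg/mL stock) was added for 4 h at 37 °C in the dark. Formazan was dissolved in isopropanol and A570 read. CC50 and highest non-cytotoxic concentration were derived from this assay.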

Data set [3] in a line: Therapeutic index, ratio of CC50 for human CEM-GFP cells to IC50 for antiviral activity against HIV-1 NL4-3 infected in human CEM-GFP cells. It is filed as toxicity, cell-based. Conditions: read-out: Ratio CC50/IC50. The method, boiled down: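 IC50 was determined from p24 ELISA 72 h after 0.5 MOI HIV-1 NL4-3 infection with compound at different concentrations. Therapeutic index = CC50/IC50.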

Data set [4] can be described thus: Cytotoxicity against human TZM-bl cells assessed as maximum non-cytotoxic concentration after 48 hrs by MTT assay. Type of data set: cell-based. Conditions: read-out: MNCC. The method, boiled down: as §1
For data set [5], the system named is Human immunodeficiency virus 1. In words: Antiviral activity against HIV1 NL4-3 infected in human TZM-bl cells assessed as reduction in viral replication at 100 nM measured at 48 hrs post-infection by steady-glo reporter gene assay relative to control. It is filed as functional. Conditions: Human immunodeficiency virus 1, NL4-3, TZM-bl. Put shortly: (§2)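 TZM-bl cells (0.15×10^6/well) were infected with 0.5 MOI HIV-1 NL4-3 12 h after seeding and treated at the highest non-cytotoxic concentration, which was set by MTT assay. At 48 h post-infection, cells were lysed and mixed 1:1 with Steady-Glo substrate, and luminescence was read.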

The target of data set [6] is Human immunodeficiency virus type 1 reverse transcriptase (Human immunodeficiency virus 1) (UniProt Q72547). Conditions: 500 nM.
Data set [7] relates to Human immunodeficiency virus 1. The experiment in a line: Antiviral activity against HIV-1 NL4-3 infected in human TZM-bl cells assessed as reduction in viral replication at 1000 nM measured at 48 hrs post-infection by steady-glo reporter gene assay relative to control. Type of data set: functional. The note with it: Human immunodeficiency virus 1, NL4-3, TZM-bl. The method, boiled down: as §2

The subject of data set [8] is Human immunodeficiency virus 1. In words: Antiviral activity against HIV1 NL4-3 infected in human TZM-bl cells assessed as reduction in viral replication at 500 nM measured at 48 hrs post-infection by steady-glo reporter gene assay relative to control. Conditions: Human immunodeficiency virus 1, NL4-3, TZM-bl. Type of data set: functional. Put shortly:
as §2

In data set [9] the target is Protease (Human immunodeficiency virus 1) (UniProt Q9YQ12). The experiment in a line: Inhibition of HIV-1 protease at 500 nM using synthetic peptide as substrate after 15 mins by fluorimetric based assay. The method, boiled down: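 Cell-free fluorometric protease kit. HIV-1 protease was diluted in reaction buffer and loaded at 10 nmol/well with or without compound. Indinavir served as positive control, with untreated and DMSO controls. Fluorescence (Ex/Em 330/450 nm) was read 15 min after addition. n = 3.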

Active and inactive are the calls of the source. The calls are words filed in the database; no cut-off is given here.

Sequence of Protease (Human immunodeficiency virus 1) (Q9YQ12 as listed by the source): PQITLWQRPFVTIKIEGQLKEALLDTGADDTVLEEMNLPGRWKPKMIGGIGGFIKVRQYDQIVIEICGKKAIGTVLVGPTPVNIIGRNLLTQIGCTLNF

For the molecule `Cc1cn([C@H]2C[C@H](N=[N+]=[N-])[C@@H](CO)O2)c(=O)[nH]c1=O` [ZIDOVUDINE], the IC50 in data set [1] was found to be 0.0127 µM. Besides, the half-maximal cytotoxic concentration (CC50) at 48 h in data set [2] amounted to 13.9 µM. Besides, the selectivity ratio in data set [3] came out at 1090.

Turning to `Cc1ccc(NC(=O)Cc2cc(-c3cccs3)on2)cc1`, the MNTC at 48 h in [4] is 100 nM. Also, the inhibition at 0.1 µM in [5] is 56.9%.

For `Cc1ccnc2c1NC(=O)c1cccnc1N2C1CC1`, the inhibition entry in data set [6] is “Active”.

With `COC(=O)c1ccc(NC(=O)Cc2cc(-c3ccccc3)on2)cc1`, the MNTC at 48 h in data set [4] came out at 100 nM. Besides, in data set [5], the inhibition at 0.1 µM came to 27.7%.

Turning to `Cc1cccc(NC(=O)Cc2cc(-c3ccccc3)on2)c1`, the MNTC at 48 h in [4] was 100 nM. In addition, the inhibition at 0.1 µM in data set [5] was 33.3%.

With `CCNC(=O)c1noc(-c2cc(C(C)C)c(O)cc2O)c1-c1ccc(CN2CCOCC2)cc1` [LUMINESPIB], the 50% inhibitory concentration (IC50) in data set [1] is 0.0663 µM. In addition, the MNTC at 48 h in [4] is 1000 nM. Moreover, the 50% cytotoxic concentration (CC50) at 48 h in [2] was found to be 31.1 µM. Besides, the selectivity ratio in [3] came out at 470. Further, the inhibition at 1 µM in data set [7] worked out at 88.3%.

With `Cc1ccccc1NC(=O)Cc1cc(-c2ccccc2)on1`, the MNTC at 48 h in data set [4] was found to be 1000 nM. Also, the inhibition at 1 µM in data set [7] was determined as 23.5%.

In the case of `O=C(Cc1cc(-c2ccccc2)on1)Nc1ccccc1`, the half-inhibitory concentration (IC50) in data set [1] worked out at 0.288 µM. The MNTC at 48 h in data set [4] was 1000 nM. In addition, the CC50 at 48 h in data set [2] came to 23 µM. Also, the selectivity ratio in data set [3] was 79.8. For the same molecule, in [7], the inhibition at 1 µM stood at 89.1%.

For `O=C(Cc1cc(-c2ccccc2)on1)Nc1ccc(F)cc1`, the IC50 in data set [1] turned out to be 0.0871 µM. Besides, the MNTC at 48 h in data set [4] came out at 500 nM. Further, in data set [2], the 50% cytotoxic concentration (CC50) at 48 h came to 11.8 µM. Moreover, the inhibition at 0.5 µM in data set [8] came to 85.4%. Besides, the selectivity ratio in data set [3] amounted to 136.

Take `O=C(Cc1cc(-c2ccccc2)on1)Nc1ccc(O)cc1`: the MNTC at 48 h in [4] is 1000 nM. Besides, in [7], the inhibition at 1 µM is 13.4%.

For `O=C(Cc1cc(-c2ccccc2)on1)Nc1ccccc1O`, the concentration for half-maximal inhibition (IC50) in [1] amounted to 0.253 µM. Also, the MNTC at 48 h in [4] was 1000 nM. Further, in data set [2], the CC50 at 48 h was 42.9 µM. The selectivity ratio in data set [3] is 170. Also, the inhibition at 1 µM in [7] was determined as 94.8%.

On to `CCCNC(=O)Cc1cc(-c2ccccc2)on1`, for which the MNTC at 48 h in [4] is 100 nM. In addition, the inhibition at 0.1 µM in data set [5] was 60.9%.

Turning to `COc1ccc(-c2cc(CC(=O)Nc3cccc(C)c3)no2)cc1`, the half-maximal inhibitory concentration (IC50) in data set [1] is 0.284 µM. Besides, the MNTC at 48 h in data set [4] was found to be 1000 nM. The CC50 at 48 h in [2] was 15.7 µM. In addition, the selectivity ratio in [3] was determined as 55.1. Besides, in data set [7], the inhibition at 1 µM was 95.5%.

Consider `COc1ccc(NC(=O)Cc2cc(-c3ccccc3)on2)cc1`, for which the MNTC at 48 h in [4] came out at 1000 nM. Further, in [7], the inhibition at 1 µM came out at 59.6%.

Take `Cc1ccc(NC(=O)Cc2cc(-c3ccccc3)on2)cc1`: in data set [1], the IC50 was 0.0868 µM. For the same molecule, the MNTC at 48 h in data set [4] is 1000 nM. Further, the cytotoxic concentration (CC50) at 48 h in data set [2] worked out at 44 µM. Moreover, in data set [3], the selectivity ratio is 507. The inhibition at 1 µM in [7] amounted to 98.4%.

As for `CC(C)(C)NC(=O)[C@@H]1CN(Cc2cccnc2)CCN1C[C@@H](O)C[C@@H](Cc1ccccc1)C(=O)N[C@H]1c2ccccc2C[C@H]1O`, the inhibition result in data set [9] was “Active”.

Regarding `O=C(Cc1cc(-c2ccccc2)on1)Nc1ccc(Cl)cc1`, the MNTC at 48 h in data set [4] amounted to 100 nM. For the same molecule, the inhibition at 0.1 µM in [5] was determined as 49%.

Regarding `O=C(Cc1cc(-c2ccco2)on1)Nc1ccc(O)cc1`, the MNTC at 48 h in data set [4] stood at 1000 nM. Also, the inhibition at 1 µM in data set [7] was found to be 53.1%.
